Holding throughout (assay type): functional, cell-based
One assay has as its system MCF7. The assay can be described thus: Antiproliferative activity against human MCF7 cells after 72 hrs by celltitre assay. The conditions noted are these: MCF7, 72 h. Summed up: (§1)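 Cells grown in RPMI 1640 with 10% FBS at 37 °C under 5% CO2, seeded in duplicate at about 5000 cells/well and left 24 h. Compounds then added as 10-fold serial dilutions for 72 h. Viability read by CellTiter-Glo luminescence. IC50 taken as the concentration giving 50% inhibition of cell growth.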

Assay [1] relates to CCRF-CEM. The assay can be described thus: Antiproliferative activity against human CCRF-CEM cells after 72 hrs by celltitre assay. The essentials: (§2)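 Cultured in RPMI 1640 with 5% FBS at 37 °C and 5% CO2. Seeded in duplicate at about 5000 cells/well and incubated 24 h before 10-fold serial compound dilutions were added for 72 h. Viability measured by CellTiter-Glo luminescence. IC50 = concentration inhibiting growth by 50%.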

Assay [2] in a line: Antiproliferative activity against human multidrug-resistant P-glycoprotein expressing NCI/ADR cells after 72 hrs by celltitre assay. The following applies: NCI/ADR-RES. Summed up:
as §1

In another assay the test system is A549. The assay can be described thus: Antiproliferative activity against human A549 cells after 72 hrs by celltitre assay. The conditions noted are these: A549, 72 h. Summed up:
as §1

Assay [3] deals with CCRF-CEM. The assay can be described thus: Antiproliferative activity against human multidrug-resistant P-glycoprotein expressing CCRF-CEM/PTX cells after 72 hrs by celltitre assay. The essentials:
as §2

For `C/C=C/[C@H](O)C(C)(C)[C@@H]1C\C=C/C=C\C=C\[C@H](OC)Cc2nc(co2)C(=O)O[C@H](C(C)(C)[C@@H](O)/C=C/C)C/C=C\[C@@H](O)/C=C/C(OC)/C=C\c2nc(co2)C(=O)O1` (stereo not given in full), the IC50 is 0.62 nM in the assay on MCF7; 0.33 nM in the assay with CCRF-CEM [1]; 28 nM in assay [2]; 0.73 nM in the assay on A549; 1.3 nM in the assay with CCRF-CEM [3].
For `C/C=C/[C@H](O)C(C)(C)[C@@H]1C\C=C/C=C\C=C\[C@H](OC)Cc2nc(co2)C(=O)O[C@H](C(C)(C)[C@@H](O)/C=C/C)C/C=C\[C@@H](O)C(OC)/C=C/C=C\c2nc(co2)C(=O)O1` (stereo not given in full), the IC50 in the assay with MCF7 is 0.24 nM; in the assay with CCRF-CEM [1], 0.11 nM; in assay [2], 2.8 nM; in the assay with A549, 0.25 nM; with CCRF-CEM [3], 0.24 nM.
Consider `C/C=C/[C@H](O)C(C)(C)[C@@H]1C\C=C/C=C\C=C\[C@H](OC)Cc2nc(co2)C(=O)O[C@H](C(C)(C)[C@@H](O)/C=C/C)C/C=C\[C@H]2O[C@H]2/C=C/C=C\c2nc(co2)C(=O)O1` [DISORAZOLE A1], for which the IC50 came to 0.25 nM in the assay with MCF7; 0.07 nM in the assay with CCRF-CEM [1]; 0.52 nM in assay [2]; 0.31 nM with A549; 0.066 nM in the assay with CCRF-CEM [3].

One may read the IC50 as the point on the concentration scale where inhibition reaches its midpoint. Higher therefore signals a need for much substance.

Source of the values: ChEMBL document CHEMBL1157237, “Methanolysis products of disorazole A1” (J Nat Prod, 2006).
